From ChEMBL document CHEMBL1145795, “Design, synthesis, and evaluation of analogues of 3,3,3-trifluoro-2-hydroxy-2-phenyl-propionamide as orally available general anesthetics” (J Med Chem, 2003)
Activity calls are given as the source filed them. The calls are words filed in the database; no cut-off is given here.

Columns and labels:
[1] = molecular target: T1, Sodium channel protein type 4 subunit alpha (Homo sapiens, UniProt P35499); experiment: Inhibition of sodium channels through tonic blockade; assay type: functional
T1 sequence (P35499 whole entry): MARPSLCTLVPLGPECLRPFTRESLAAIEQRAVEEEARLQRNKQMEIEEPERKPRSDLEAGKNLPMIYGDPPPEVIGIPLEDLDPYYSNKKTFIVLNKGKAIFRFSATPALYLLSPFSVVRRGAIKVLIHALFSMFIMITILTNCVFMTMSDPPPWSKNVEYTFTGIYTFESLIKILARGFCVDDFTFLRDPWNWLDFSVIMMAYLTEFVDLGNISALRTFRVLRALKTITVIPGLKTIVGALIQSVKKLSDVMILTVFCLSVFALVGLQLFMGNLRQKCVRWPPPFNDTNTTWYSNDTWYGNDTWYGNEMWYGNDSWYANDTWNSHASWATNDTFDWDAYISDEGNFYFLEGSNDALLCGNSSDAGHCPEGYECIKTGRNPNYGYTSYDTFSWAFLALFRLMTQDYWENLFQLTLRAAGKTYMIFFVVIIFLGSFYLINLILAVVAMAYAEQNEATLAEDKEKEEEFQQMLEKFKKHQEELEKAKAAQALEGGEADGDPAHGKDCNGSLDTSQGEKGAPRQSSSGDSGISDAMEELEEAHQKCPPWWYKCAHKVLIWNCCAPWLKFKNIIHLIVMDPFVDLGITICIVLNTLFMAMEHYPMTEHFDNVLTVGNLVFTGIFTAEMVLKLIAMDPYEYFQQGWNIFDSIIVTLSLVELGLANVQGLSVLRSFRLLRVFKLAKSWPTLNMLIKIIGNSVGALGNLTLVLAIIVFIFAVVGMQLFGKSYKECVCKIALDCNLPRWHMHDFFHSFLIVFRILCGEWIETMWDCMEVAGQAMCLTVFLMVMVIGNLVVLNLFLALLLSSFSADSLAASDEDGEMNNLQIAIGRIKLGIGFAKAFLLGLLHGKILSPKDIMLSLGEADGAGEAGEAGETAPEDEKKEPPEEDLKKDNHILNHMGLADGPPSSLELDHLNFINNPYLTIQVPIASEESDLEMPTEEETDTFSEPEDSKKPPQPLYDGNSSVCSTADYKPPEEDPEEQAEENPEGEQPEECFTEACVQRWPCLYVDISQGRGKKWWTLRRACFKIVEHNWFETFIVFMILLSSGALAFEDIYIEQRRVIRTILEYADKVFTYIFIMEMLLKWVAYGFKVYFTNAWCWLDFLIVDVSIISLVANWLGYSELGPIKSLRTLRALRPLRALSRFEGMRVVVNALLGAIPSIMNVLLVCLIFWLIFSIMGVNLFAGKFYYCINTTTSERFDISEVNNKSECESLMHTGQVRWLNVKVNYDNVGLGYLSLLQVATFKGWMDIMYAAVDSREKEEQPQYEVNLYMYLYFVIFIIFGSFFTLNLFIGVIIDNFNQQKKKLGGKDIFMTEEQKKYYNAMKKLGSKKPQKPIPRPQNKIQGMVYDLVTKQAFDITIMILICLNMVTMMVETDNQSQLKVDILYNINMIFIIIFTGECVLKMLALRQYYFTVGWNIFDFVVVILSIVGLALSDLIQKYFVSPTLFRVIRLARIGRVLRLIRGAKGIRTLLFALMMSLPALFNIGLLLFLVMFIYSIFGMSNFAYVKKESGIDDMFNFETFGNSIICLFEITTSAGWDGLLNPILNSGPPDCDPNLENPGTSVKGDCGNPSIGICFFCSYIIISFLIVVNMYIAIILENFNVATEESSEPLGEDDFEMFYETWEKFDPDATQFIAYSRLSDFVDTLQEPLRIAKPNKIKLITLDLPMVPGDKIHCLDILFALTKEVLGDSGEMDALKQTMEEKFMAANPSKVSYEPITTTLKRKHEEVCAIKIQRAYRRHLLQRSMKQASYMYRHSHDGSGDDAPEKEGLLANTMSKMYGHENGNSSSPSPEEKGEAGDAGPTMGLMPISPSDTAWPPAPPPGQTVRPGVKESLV

[2] = molecular target: T1, Sodium channel protein type 4 subunit alpha; experiment: Inhibition of sodium channels through phasic blockade; assay type: functional
[3] = test system: Rattus norvegicus; experiment: Compound was tested for blood pressure in rat at dose 60 mg/kg administered intraperitoneally; assay type: functional; conditions: route intraperitoneal
Procedure, shortened: (§1)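 Rats were isoflurane-induced, intubated and ventilated, with femoral arterial and venous lines and normothermia. Baseline MAC was taken by tail clamp for 1 min, stepping isoflurane by 0.1% with 12–15 min equilibration. MAC was the midpoint between movement and no movement. The compound (60 mg/kg) was sonicated in 3 mL peanut oil and given ip. MAC was redetermined at 30 min and 1 h. Blood pressure was recorded; values are given as mean ± SEM.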

[4] = test system: Rattus norvegicus; experiment: Compound was tested for minimum alveolar concentration in rat at dose 60 mg/kg administered intraperitoneally; assay type: functional; conditions: route intraperitoneal; procedure, shortened: as §1
[5] = test system: Mus musculus; experiment: Compound was tested for anticonvulsant activity against subcutaneous metrazole at dose 100 mg/kg in time 0.5 hr in mice administered subcutaneously; assay type: functional
Procedure, shortened: (§2)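 Run by the NINDS ADD program in mice, challenged with maximal electroshock or subcutaneous metrazol at 0.5 h and 4 h after dosing. Protection is scored per animal (e.g. […], 5 for scMet at 100 mg/kg).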

[6] = molecular target: Protein kinase C (PKC) (Homo sapiens) (UniProt O94806+P41743+P17252+P05129+Q05655+P05771+Q05513+Q02156+P24723+Q15139+Q04759); experiment: Inhibition of protein kinase C at 100 uM; NE=no effect; assay type: protein assay
[7] = test system: HEK293; experiment: Effect on HEK293 cells co-expressing voltage-gated Na+ channel rNav 1.3 and beta-3 at 100 uM; NE=No effect; assay type: functional, cell-based
Procedure, shortened: (§3)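 rNaV1.3 coexpressed with β3 in HEK293 cells (and Xenopus oocytes), exposed to 10 µM or 100 µM and assessed for Na+ channel block.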

[8] = test system: Mus musculus; experiment: Compound was tested for anticonvulsant activity against maximal electroshock at dose 300 mg/kg in time 4 hr in mice administered subcutaneously; assay type: functional; conditions: route subcutaneous; procedure, shortened: as §2
[9] = test system: Mus musculus; experiment: Compound was tested for anticonvulsant activity against subcutaneous metrazole at dose 30 mg/kg in time 4 hr in mice administered subcutaneously; assay type: functional; procedure, shortened: as §2
[10] = test system: Mus musculus; experiment: Compound was tested for anticonvulsant activity against maximal electroshock at dose 300 mg/kg in time 0.5 hr in mice administered subcutaneously; assay type: functional; conditions: route subcutaneous; procedure, shortened: as §2
[11] = test system: Mus musculus; experiment: Compound was tested for anticonvulsant activity against maximal electroshock at dose 30 mg/kg in time 0.5 hr in mice administered subcutaneously; assay type: functional; conditions: route subcutaneous; procedure, shortened: as §2
[12] = test system: Rattus norvegicus; experiment: Compound was tested for anticonvulsant activity by measuring the therapeutic index by subcutaneous metrazole in rat; assay type: functional
Procedure, shortened: (§4)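 NINDS ADD Phase II quantification with oral dosing. […] Therapeutic index is rotarod TD50 divided by the MES or scMET ED50.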

[13] = test system: HEK293; experiment: Inhibition of rat TASK-1 and TASK-3-leak K+ channels expressed in HEK293 cells at 100 uM; NE denotes no effects; assay type: functional, cell-based
[14] = test system: Mus musculus; experiment: Compound was tested for anticonvulsant activity against maximal electroshock at dose 100 mg/kg in time 4 hr in mice administered subcutaneously; assay type: functional; conditions: route subcutaneous; procedure, shortened: as §2
[15] = test system: HEK293; experiment: Effect on HEK293 cells co-expressing voltage-gated Na+ channel rNav 1.3 and beta-3 at 10 uM; NE=No effect; assay type: functional, cell-based; procedure, shortened: as §3
[16] = test system: Mus musculus; experiment: Compound was tested for anticonvulsant activity against subcutaneous metrazole at dose 30 mg/kg in time 0.5 hr in mice administered subcutaneously; assay type: functional; procedure, shortened: as §2
[17] = test system: Rattus norvegicus; experiment: Compound was tested for isoflurane minimum alveolar concentration in rat at dose 60 mg/kg administered intraperitoneally; assay type: functional; conditions: route intraperitoneal; procedure, shortened: as §1
[18] = test system: Mus musculus; experiment: Compound was tested for anticonvulsant activity against subcutaneous metrazole at dose 300 mg/kg in time 4 hr in mice administered subcutaneously; assay type: functional; procedure, shortened: as §2
[19] = test system: Mus musculus; experiment: Compound was tested for anticonvulsant activity against subcutaneous metrazole at dose 100 mg/kg in time 4 hr in mice administered subcutaneously; assay type: functional; procedure, shortened: as §2
[20] = test system: Mus musculus; experiment: Compound was tested for anticonvulsant activity using rotarod method at dose 100 mg/kg in time 4 hr in mice administered subcutaneously; assay type: functional; conditions: route subcutaneous
Procedure, shortened: (§5)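 NINDS ADD rotarod neurotoxicity screen in mice at 0.5 h and 4 h post-dose. The score is inability to grasp the rotating rod; loss of righting reflex after falling was also noted.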

[21] = test system: Mus musculus; experiment: Compound was tested for anticonvulsant activity using rotarod method at dose 100 mg/kg in time 0.5 hr in mice administered subcutaneously; assay type: functional; conditions: route subcutaneous; procedure, shortened: as §5
[22] = test system: Mus musculus; experiment: Compound was tested for anticonvulsant activity using rotarod method at dose 300 mg/kg in time 4 hr in mice administered subcutaneously; assay type: functional; conditions: route subcutaneous; procedure, shortened: as §5
[23] = test system: Mus musculus; experiment: Compound was tested for anticonvulsant activity against maximal electroshock at dose 30 mg/kg in time 4 hr in mice administered subcutaneously; assay type: functional; conditions: route subcutaneous; procedure, shortened: as §2
[24] = test system: Mus musculus; experiment: Compound was tested for anticonvulsant activity using rotarod method at dose 300 mg/kg in time 0.5 hr in mice administered subcutaneously; assay type: functional; conditions: route subcutaneous; procedure, shortened: as §5
[25] = test system: Mus musculus; experiment: Compound was tested for anticonvulsant activity against subcutaneous metrazole at dose 300 mg/kg in time 0.5 hr in mice administered subcutaneously; assay type: functional; procedure, shortened: as §2
[26] = test system: Mus musculus; experiment: Compound was tested for anticonvulsant activity against maximal electroshock at dose 100 mg/kg in time 0.5 hr in mice administered subcutaneously; assay type: functional; conditions: route subcutaneous; procedure, shortened: as §2
[27] = molecular target: Gamma-aminobutyric acid receptor subunit gamma-1 (Rattus norvegicus) (UniProt P23574); experiment: Enhanced 10 uM GABA-A receptor currents in rat hippocampal neurons; NE=no effect; assay type: functional, tissue-based; conditions: Hippocampus
Chain of Gamma-aminobutyric acid receptor subunit gamma-1 (Rattus norvegicus) (P23574 whole entry): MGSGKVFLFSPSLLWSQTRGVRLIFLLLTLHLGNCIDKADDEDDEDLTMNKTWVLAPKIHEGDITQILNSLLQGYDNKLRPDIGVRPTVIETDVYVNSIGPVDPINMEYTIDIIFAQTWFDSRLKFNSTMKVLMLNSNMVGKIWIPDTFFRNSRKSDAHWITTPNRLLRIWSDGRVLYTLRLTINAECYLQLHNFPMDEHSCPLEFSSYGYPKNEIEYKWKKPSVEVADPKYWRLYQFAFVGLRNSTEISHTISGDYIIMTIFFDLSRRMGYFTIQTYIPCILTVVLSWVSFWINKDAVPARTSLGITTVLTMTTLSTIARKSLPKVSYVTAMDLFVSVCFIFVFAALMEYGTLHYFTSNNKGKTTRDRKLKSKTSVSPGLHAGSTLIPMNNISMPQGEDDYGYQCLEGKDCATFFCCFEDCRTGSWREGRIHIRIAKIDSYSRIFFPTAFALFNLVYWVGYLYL
Procedure, shortened: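 Peak current is expressed as percent of the GABA-alone control. Concentration–response was fitted to a four-parameter logistic; values are given as mean ± SEM.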

[28] = species on record: Rattus norvegicus; experiment: Compound was tested for anticonvulsant activity using rotarod method in rat; assay type: functional; procedure, shortened: as §4
[29] = species on record: Rattus norvegicus; experiment: Compound was tested for anticonvulsant activity against maximal electroshock in rat; assay type: functional; procedure, shortened: as §4
[30] = test system: Rattus norvegicus; experiment: Compound was tested for anticonvulsant activity against subcutaneous metrazole in rat; assay type: functional; conditions: sc; procedure, shortened: as §4
[31] = species on record: Rattus norvegicus; experiment: Compound was tested for anticonvulsant activity by measuring the therapeutic index by maximal electroshock in rat; assay type: functional; procedure, shortened: as §4

With `CNC1(c2ccccc2Cl)CCCCC1=O` (stereo not given) [KETAMINE] the IC50 [1] was 800 µM and the IC50 [2] was 2300 µM.
Compound `NC(=O)C(O)(c1ccccc1)C(F)(F)Cl` (stereo not given) has a Mean blood pressure [3] of 81 mmHg and an MAC reduction [4] of -43%.
For `NCC(O)(c1ccccc1)C(F)(F)F` (stereo not given), the Mean blood pressure [3] was 116 mmHg and the MAC reduction [4] was -6.5%.
In the case of `O=C1Nc2ccccc2C1(O)C(F)(F)F` (stereo not given), the Mean blood pressure [3] is reported as 113 mmHg and the MAC reduction [4] is reported as -4.3%.
In the case of `NC(=O)C(O)(c1ccccc1)C(F)(F)F` (stereo not given), the Protection [5] is reported as 5, the Activity [6] is reported as “inactive” and the Activity [7] is reported as “inactive”. The Activity ([7]; Xenopus sp.) was “inactive”, the Protection [8] was 1 and the Protection [9] was 0. It also gave a Protection [10] of 1, a Protection [11] of 0 and a T.I. [12] of 2.6. For the same compound, the Activity [13] was “inactive”, the Protection [14] was 3 and the Mean blood pressure [3] was 119 mmHg. For the same compound, the Activity [15] was “inactive”, the Activity ([15]; Xenopus sp.) was “inactive” and the Protection [16] was 0. The Volume reduction [17] was 34%, the Protection [18] was 1 and the Protection [19] was 0. For the same compound, the Protection [20] was 2, the Protection [21] was 4 and the Protection [22] was 2. For the same compound, the Protection [23] was 0, the Protection [24] was 4 and the Protection [25] was 1. For the same compound, the MAC reduction [4] was -34%, the Protection [26] was 3 and the Activity [27] was “inactive”. It also gave an ED50 [28] of 100 mg/kg, an ED50 [29] of 9.9 mg/kg and an ED50 [30] of 39 mg/kg. It also gave a T.I. [31] of 10.
`O=C1NC(=O)C(c2ccccc2)(c2ccccc2)N1` [PHENYTOIN] was tested, and the ED50 [28] was 66 mg/kg, the ED50 [29] was 9.5 mg/kg and the ED50 [30] was greater than 300 mg/kg. For the same compound, the T.I. [31] was 6.9.
Work on `NC(=O)C(OCc1ccccc1)(c1ccccc1)C(F)(F)F` (stereo not given) yielded a Mean blood pressure [3] of 121 mmHg and an MAC reduction [4] of -4.4%.
`NC(=O)C(O)(CC(F)(F)F)c1ccccc1` (stereo not given) was tested, and the Mean blood pressure [3] was 107 mmHg and the MAC reduction [4] was -11%.
Compound `NC(=O)C(O)(Cc1ccccc1)C(F)(F)F` (stereo not given) has a Mean blood pressure [3] of 111 mmHg and an MAC reduction [4] of 0%.
Compound `CC(O)(C(N)=O)c1ccccc1` (stereo not given) [ATROLACTAMIDE] has a Mean blood pressure [3] of 127 mmHg and an MAC reduction [4] of 0%.
Work on `O=C(O)C(O)(c1ccccc1)C(F)(F)F` (stereo not given) yielded a Mean blood pressure [3] of 116 mmHg and an MAC reduction [4] of -9.1%.
`CN1C(=O)C(O)(C(F)(F)F)c2ccccc21` (stereo not given) was tested, and the Mean blood pressure [3] was 112 mmHg and the MAC reduction [4] was -4.4%.
